# Measured values from ChEMBL document CHEMBL1938334, “Quinoline tricyclic derivatives. Design, synthesis and evaluation of the antiviral activity of three new classes of RNA-dependent RNA polymerase inhibitors” (Bioorg Med Chem, 2011).
# Columns and labels:
# [1] = Cytotoxicity against human MT4 cells after 96 hrs by MTT assay; type: cell-based
# Outline: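 Exponentially growing MT-4 cells seeded at 1×10^5 cells/mL in RPMI-1640 with 10% FBS, penicillin and streptomycin. Incubated with serial compound dilutions at 37 °C, 5% CO2 for 96 h; viability by MTT. CC50 by linear regression relative to untreated controls; mean of three independent determinations.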
# [2] = test system: Human immunodeficiency virus 1; assay: Antiviral activity against HIV1 3B infected in human MT4 cells assessed as inhibition of virus-induced cytopathogenicity after 4 days by MTT assay; type: functional, organism-based; settings: Human immunodeficiency virus 1, 3B, MT4, 96 h
# Outline: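 MT-4 cells (1×10^4 per well) were infected with HIV-1 IIIB at 100 CCID50, m.o.i. 0.01, together with serial compound dilutions. Viability was read by MTT after 4 days at 37 °C. EC50 was taken by linear regression versus untreated controls. Mean of three determinations.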
# [3] = Cytotoxicity against MDBK cells after 48 to 96 hrs by MTT assay; type: cell-based, Bos taurus; settings: cattle
# Outline: (§1)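 MDBK seeded at 6×10^5 and BHK at 1×10^6 cells/mL in MEM-Earle's with L-glutamine, 1 mM pyruvate, kanamycin, plus 10% horse serum (MDBK) or 10% FBS (BHK). Cells were grown at 37 °C, 5% CO2 with serial compound dilutions (DMSO stocks diluted in medium). Viability by MTT after 48–96 h. CC50 was taken by linear regression versus untreated controls; three independent determinations.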
# [4] = Antiviral activity against Bovine viral diarrhea virus 1-NADL infected in MDBK cells assessed as inhibition of virus-induced cytopathogenicity after 3 to 4 days by MTT assay; type: functional, cell-based; settings: Bovine viral diarrhea virus isolates and strains
# Outline: (§2)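 Host cells were seeded in 96-well plates at 3×10^4 cells/well (MDBK) or 5×10^4 cells/well (BHK-21) and grown to confluent monolayers overnight. They were infected at m.o.i. 0.01 in maintenance MEM with 0.5% inactivated FBS. Serial compound dilutions were added after 1 h. Viability was read by MTT after 3–4 days at 37 °C. EC50 was taken by linear regression against untreated controls. Mean of three determinations.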
# [5] = Cytotoxicity against BHK21 cells after 48 to 96 hrs by MTT assay; type: cell-based, Mesocricetus auratus, BHK-21; settings: hamster; outline: as §1
# Yellow fever virus = assay: Antiviral activity against Yellow fever virus 17D Stamaril Pasteur J07B01 infected in hamster BHK21 cells assessed as inhibition of virus-induced cytopathogenicity after 3 to 4 days by MTT assay; type: functional, cell-based; settings: Stamaril Pasteur J07B01, BHK-21; outline: as §2
# Reovirus sp. = assay: Antiviral activity against Reovirus type-1 3651 infected in hamster BHK21 cells assessed as inhibition of virus-induced cytopathogenicity after 3 to 4 days by MTT assay; type: functional, organism-based; settings: Reovirus sp., 3651, BHK-21; outline: as §2
# [6] = Cytotoxicity against african green monkey Vero 76 cells after 48 to 96 hrs by crystal violet staining; type: cell-based; settings: chlorocebus sabaeus
# Outline: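 Vero-76 cells were seeded at 4×10^5 cells/mL in D-MEM with L-glutamine, kanamycin and 10% FBS, then exposed to serial compound dilutions at 37 °C, 5% CO2 for 48–96 h. Viability was read by crystal violet staining. 50% cytotoxic concentration by linear regression relative to untreated controls; mean of three independent determinations.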
# Coxsackievirus B5 = assay: Antiviral activity against Human coxsackievirus B5 Ohio-1 infected in african green monkey Vero 76 cells assessed as reduction of virus-induced plaque formation after 3 days using crystal violet staining; type: functional, organism-based; settings: Enterovirus B, Ohio-1, Vero, 72 h
# Poliovirus 1 = assay: Antiviral activity against Human poliovirus 1 strain Sabin Chat infected in african green monkey Vero 76 cells assessed as virus-induced reduction of plaque formation after 2 days using crystal violet staining; type: functional, cell-based; settings: Enterovirus C, 48 h
# Human orthopneumovirus = assay: Antiviral activity against Human respiratory syncytial virus A2 infected in african green monkey Vero 76 cells assessed as reduction of virus-induced plaque formation after 5 days using crystal violet staining; type: functional, organism-based; settings: 120 h
# [7] = test system: Vesicular stomatitis Indiana virus; assay: Antiviral activity against clinical isolate Vesicular stomatitis Indiana virus infected in african green monkey Vero 76 cells assessed as reduction of virus-induced plaque formation after 2 days using crystal violet staining; type: functional, organism-based; settings: 48 h
# [8] = Antiviral activity against Vaccinia virus Lister Elstree infected in african green monkey Vero 76 cells assessed as reduction of virus-induced plaque formation after 3 days using crystal violet staining; type: functional, cell-based; settings: 72 h
# Human alphaherpesvirus 1 = assay: Antiviral activity against Human herpesvirus 1 strain KOS infected in african green monkey Vero 76 cells assessed as reduction of virus-induced plaque formation after 3 days using crystal violet staining; type: functional, organism-based; settings: Human alphaherpesvirus 1, KOS, 72 h
Compound,CC50 at 96 h [1] [µM],EC50 [2] [µM],CC50 [3] [µM],EC50 [4] [µM],CC50 [5] [µM],EC50 (Yellow fever virus) [µM],EC50 (Reovirus sp.) [µM],CC50 [6] [µM],EC50 (Coxsackievirus B5) [µM],EC50 (Poliovirus 1) [µM],EC50 (Human orthopneumovirus) [µM],EC50 [7] [µM],EC50 [8] [µM],EC50 (Human alphaherpesvirus 1) [µM]
c1ccc(-c2ccc(-c3nc4cc5cccnc5cc4[nH]3)cc2)cc1,8,> 8,≥ 100,60,20,> 20,> 20,80,3,> 80,> 80,> 80,> 80,> 80
Clc1c2ncccc2cc2nc(C3CCCCC3)[nH]c12,57,> 57,73,19,26,> 26,> 26,> 100,43,80,> 100,≥ 100,≥ 100,> 100
Oc1ccnc2c(Cl)c3[nH]c(-c4ccccc4)nc3cc12,> 100,> 100,> 100,> 100,75,> 75,> 75,> 100,> 100,> 100,> 100,> 100,> 100,> 100
Clc1c2ncccc2cc2nccnc12,82,> 82,6.5,> 6.5,70,> 70,> 70,90,50,> 90,> 90,> 90,57,90
Oc1ccnc2c(Cl)c3nccnc3cc12,42,> 42,63,> 63,85,> 85,> 85,90,> 90,> 90,> 90,> 90,> 90,90
Clc1c2ncccc2cc2nc(CBr)c(CBr)nc12,16,> 16,20,> 20,> 100,> 100,> 100,> 100,> 100,> 100,> 100,> 100,> 100,> 100
Clc1c2ncccc2cc2ncc(-c3ccccc3)nc12,> 100,> 100,> 100,18,> 100,> 100,> 100,> 100,> 100,> 100,> 100,> 100,> 100,> 100
Clc1c2ncccc2cc2nc(-c3ccccc3)c(-c3ccccc3)nc12,> 100,> 100,> 100,> 100,> 100,> 100,> 100,> 100,> 100,> 100,> 100,> 100,> 100,> 100
CCc1nc2cc3cccnc3c(Cl)c2[nH]c1=O,51,> 51,75,6.5,95,> 95,36,100,> 100,> 100,18,35,> 100,> 100
CC(C)c1nc2cc3cccnc3c(Cl)c2[nH]c1=O,48,> 48,100,5,> 100,> 100,47,> 100,> 100,> 100,38,62,> 100,> 100
CCOC(=O)C(C)c1nc2cc3cccnc3c(Cl)c2[nH]c1=O (configuration not stated),59,> 59,> 100,19,> 100,> 100,> 100,> 100,> 100,≥ 100,> 100,≥ 100,> 100,≥ 100
O=c1[nH]c2c(Cl)c3ncccc3cc2nc1-c1ccccc1,61,> 61,> 100,5,> 100,> 100,100,> 100,> 100,> 100,> 100,100,39,> 100
CC(C)c1nc2c(Cl)c3ncccc3cc2[nH]c1=O,100,> 100,> 100,100,> 100,> 100,> 100,> 100,> 100,> 100,> 100,> 100,> 100,> 100
